Test results: PMC4206749 (Toxicological Research, 2014)

How the values were obtained:
[1] = system: L5178Y Tk^+/− mouse lymphoma cells; experiment: In vitro comet assay; type: cell-based; conditions: 4 hr
[2] = system: Salmonella typhimurium strain TA1537; experiment: Bacterial reverse mutation assay; type: cell-based
CHL cells = experiment: Cytotoxicity assay; type: cell-based, Chinese hamster; conditions: 7.81 to 1,000 μg/ml, 24 hr treatments
Summary of the method: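 MTT viability test. Cells were seeded at 1 × 10^4 per well overnight, then exposed 24 hr to test compound; CHL range 7.81 to 1,000 μg/ml. MTT was added at 0.5 mg/ml final for 4 hr at 37℃, followed by DMSO lysis and absorbance at 550 nm. Values are percent of untreated control, with triplicate samples in three independent experiments; IC50 was calculated for CHL.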

[3] = system: L5178Y Tk^+/− mouse lymphoma cells; experiment: Cytotoxicity assay; type: cell-based
[4] = system: 2 Gy irradiated Chinese hamster ovary (CHO)-K1 cells; conditions: 2 Gy irradiated CHO-K1 cells; cited from earlier work
[5] = system: S. typhimurium strains (TA98, TA100, TA1535, and TA1537) or E. coli strain (WP2 uvrA); experiment: Bacterial reverse mutation assay, all five tester strains; type: cell-based, Salmonella typhimurium, Escherichia coli
Summary of the method: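 Pre-incubation Ames test per OECD 471 with S. typhimurium TA98, TA100, TA1535, TA1537 and E. coli WP2 uvrA. Bacteria plus test compound in DMSO (DMSO as negative control), with S9 mix (10% S9 plus cofactors) or 0.1 M phosphate buffer pH 7.4, were incubated 20 min at 37℃ shaking. Plated in histidine/biotin or tryptophan top agar, incubated 48 hr at 37℃, revertants counted. Triplicate plates; dose ratio about 2.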

Oc1ccc(-c2ccc3cc(O)ccc3c2)c(O)c1 [HS-1793, 4-(6-hydroxy-2-naphthyl)-1,3-benzenediol]
% DNA in tail ([1]; S9 Mix (+), 3.9 μg/ml): 0.98 ± 0.13%
Olive moment ([1]; S9 Mix (+), 3.9 μg/ml): 0.41 ± 0.04 μm
Tail length ([1]; S9 Mix (+), 3.9 μg/ml): 0.86 ± 0.04 μm
Tail moment ([1]; S9 Mix (+), 3.9 μg/ml): 0.04 ± 0.01 μm
% DNA in tail ([1]; S9 Mix (+), 7.8 μg/ml): 1.16 ± 0.08%
Olive moment ([1]; S9 Mix (+), 7.8 μg/ml): 0.56 ± 0.06 μm
Tail length ([1]; S9 Mix (+), 7.8 μg/ml): 0.95 ± 0.13 μm
Tail moment ([1]; S9 Mix (+), 7.8 μg/ml): 0.06 ± 0.01 μm
% DNA in tail ([1]; S9 Mix (+), 15.5 μg/ml): 1.42 ± 0.16%
Olive moment ([1]; S9 Mix (+), 15.5 μg/ml): 0.78 ± 0.12 μm
Tail length ([1]; S9 Mix (+), 15.5 μg/ml): 1.04 ± 0.06 μm
Tail moment ([1]; S9 Mix (+), 15.5 μg/ml): 0.13 ± 0.02 μm
% DNA in tail ([1]; S9 Mix (+), 31 μg/ml): 1.58 ± 0.11%
Olive moment ([1]; S9 Mix (+), 31 μg/ml): 0.80 ± 0.17 μm
Tail length ([1]; S9 Mix (+), 31 μg/ml): 1.17 ± 0.07 μm
Tail moment ([1]; S9 Mix (+), 31 μg/ml): 0.09 ± 0.02 μm
% DNA in tail ([1]; S9 Mix (+), 62 μg/ml): 1.65 ± 0.09%
Olive moment ([1]; S9 Mix (+), 62 μg/ml): 0.85 ± 0.15 μm
Tail length ([1]; S9 Mix (+), 62 μg/ml): 1.20 ± 0.03 μm
Tail moment ([1]; S9 Mix (+), 62 μg/ml): 0.15 ± 0.01 μm
% DNA in tail ([1]; S9 Mix (−), 3.9 μg/ml): 0.93 ± 0.21%
Olive moment ([1]; S9 Mix (−), 3.9 μg/ml): 0.42 ± 0.03 μm
Tail length ([1]; S9 Mix (−), 3.9 μg/ml): 1.49 ± 0.36 μm
Tail moment ([1]; S9 Mix (−), 3.9 μg/ml): 0.03 ± 0.01 μm
% DNA in tail ([1]; S9 Mix (−), 7.8 μg/ml): 1.09 ± 0.37%
Olive moment ([1]; S9 Mix (−), 7.8 μg/ml): 0.62 ± 0.05 μm
Tail length ([1]; S9 Mix (−), 7.8 μg/ml): 1.98 ± 0.27 μm
Tail moment ([1]; S9 Mix (−), 7.8 μg/ml): 0.07 ± 0.02 μm
% DNA in tail ([1]; S9 Mix (−), 15.5 μg/ml): 1.61 ± 0.49%
Olive moment ([1]; S9 Mix (−), 15.5 μg/ml): 0.75 ± 0.07 μm
Tail length ([1]; S9 Mix (−), 15.5 μg/ml): 2.11 ± 0.41 μm
Tail moment ([1]; S9 Mix (−), 15.5 μg/ml): 0.13 ± 0.03 μm
% DNA in tail ([1]; S9 Mix (−), 31 μg/ml): 2.13 ± 0.36%
Olive moment ([1]; S9 Mix (−), 31 μg/ml): 0.98 ± 0.09 μm
Tail length ([1]; S9 Mix (−), 31 μg/ml): 2.75 ± 0.37 μm
Tail moment ([1]; S9 Mix (−), 31 μg/ml): 0.16 ± 0.03 μm
% DNA in tail ([1]; S9 Mix (−), 62 μg/ml): 2.52 ± 0.34%
Olive moment ([1]; S9 Mix (−), 62 μg/ml): 1.01 ± 0.07 μm
Tail length ([1]; S9 Mix (−), 62 μg/ml): 2.82 ± 0.46 μm
Tail moment ([1]; S9 Mix (−), 62 μg/ml): 0.21 ± 0.05 μm
% DNA in the tail, tail length, TM, or OM versus vehicle ([1]; presence or absence of metabolic activation): No significant differences
Number of reverse mutants/plate (Mean ± SD) ([2]; TA1537, with S9 activation, 78.1 μg/plate): 16 ± 2 reverse mutants/plate
Number of reverse mutants/plate (Mean ± SD) ([2]; TA1537, with S9 activation, 156.3 μg/plate): 14 ± 2 reverse mutants/plate
Number of reverse mutants/plate (Mean ± SD) ([2]; TA1537, with S9 activation, 312.5 μg/plate): 15 ± 5 reverse mutants/plate
Number of reverse mutants/plate (Mean ± SD) ([2]; TA1537, with S9 activation, 625 μg/plate): 14 ± 2 reverse mutants/plate
Number of reverse mutants/plate (Mean ± SD) ([2]; TA1537, with S9 activation, 1,250 μg/plate): 14 ± 1 reverse mutants/plate
Number of reverse mutants/plate (Mean ± SD) ([2]; TA1537, with S9 activation, 2,500 μg/plate): 16 ± 3 reverse mutants/plate
Number of reverse mutants/plate (Mean ± SD) ([2]; TA1537, with S9 activation, 5,000 μg/plate): 15 ± 2 reverse mutants/plate
Number of reverse mutants/plate (Mean ± SD) ([2]; TA1537, without S9 activation, 78.1 μg/plate): 14 ± 2 reverse mutants/plate
Number of reverse mutants/plate (Mean ± SD) ([2]; TA1537, without S9 activation, 156.3 μg/plate): 17 ± 6 reverse mutants/plate
Number of reverse mutants/plate (Mean ± SD) ([2]; TA1537, without S9 activation, 312.5 μg/plate): 13 ± 4 reverse mutants/plate
Number of reverse mutants/plate (Mean ± SD) ([2]; TA1537, without S9 activation, 625 μg/plate): 14 ± 3 reverse mutants/plate
Number of reverse mutants/plate (Mean ± SD) ([2]; TA1537, without S9 activation, 1,250 μg/plate): 15 ± 6 reverse mutants/plate
Number of reverse mutants/plate (Mean ± SD) ([2]; TA1537, without S9 activation, 2,500 μg/plate): 18 ± 1 reverse mutants/plate
Number of reverse mutants/plate (Mean ± SD) ([2]; TA1537, without S9 activation, 5,000 μg/plate): 13 ± 2 reverse mutants/plate
Cell viability (MTT) (CHL cells): decreased in dose dependent manner
Cell viability (MTT) ([3]; 62.5 μg/ml for 4 hr): no reduction of viable cell numbers > 70%
Cell viability (dose-range study) ([3]; 24 hr treatments): decreased in dose dependent manner
ROS and cellular DNA damage [4]: significantly decreased
HS-1793 related toxicity (reduced revertant numbers and/or thinning of the background lawn) ([5]; 5,000 μg/plate, absence or presence of S9 metabolic activation): not observed
Revertant frequencies compared to concurrent vehicle control ([5]; any dose (78.1~5,000 μg/plate), any tester strain, with or without the S9 mix): No increases in revertant frequencies
